From PubChem BioAssay
NPY1 pot ag = human NPY-Y1 potentiation or agonism, primary screen. AID 1304. P25929. 220,000 tested, 0.37% active. activation, % at 3.6 µM. NPY-Y1 expressing cells, potentiator/agonist activation; in the data active = activation above about 33%, passing the limit was not always enough;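 note: cells stimulated with NPY at EC10 then isoproterenol at EC100; 0% = low agonist plus stimulus and 100% = saturating agonist plus stimulus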
NPY Y1 blocker = NPY-Y1 (human) receptor antagonism. HEK293-CNG Y1 cells, membrane potential fluorescence; NPY at EC95, then isoproterenol. inhibition, % at 3.6 µM. 200,000 tested, 1% active;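 active = inhibition above the campaign mean inhibition of all tested compounds plus 3 SD, cut at about 20% in these data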;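 note: 0% = DMSO wells given NPY plus isoproterenol and 100% = isoproterenol alone without NPY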
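Material: HEK293 cells co-expressing NPY Y1 receptor and cyclic-nucleotide gated channel. Timing: compound incubation 1 h at room temperature, readout 45 min post-stimulation. Signal: fluorescence, membrane potential probe.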
NPY-Y2 antag = antagonists of human neuropeptide Y receptor Y2; P49146; NPY-Y2 expressing cells, antagonist mode; inhibition, % at 2.7 µM; 140,000 tested, 0.99% active; AID 793; in the data active = inhibition above about 17%;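 note: 0% = vehicle with agonist challenge and 100% = reference antagonist with challenge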
Target sequence (P49146 whole entry, looked up): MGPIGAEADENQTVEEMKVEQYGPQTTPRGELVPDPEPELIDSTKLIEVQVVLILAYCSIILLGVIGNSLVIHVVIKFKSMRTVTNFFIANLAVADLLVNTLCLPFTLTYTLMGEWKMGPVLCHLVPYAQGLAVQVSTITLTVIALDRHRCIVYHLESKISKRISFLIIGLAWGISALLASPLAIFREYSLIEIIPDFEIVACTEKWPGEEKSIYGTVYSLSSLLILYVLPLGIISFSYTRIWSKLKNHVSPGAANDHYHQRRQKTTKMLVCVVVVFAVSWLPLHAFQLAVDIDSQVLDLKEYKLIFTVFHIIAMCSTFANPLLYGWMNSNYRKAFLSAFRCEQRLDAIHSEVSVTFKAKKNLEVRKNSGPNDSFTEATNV
NPY2 pot ag = potentiators or agonists of human neuropeptide Y receptor Y2; P49146; cells expressing NPY-Y2, potentiator/agonist read-out; activation, % at 3.6 µM; 220,000 tested, 0.45% active; AID 1359; in the data active = activation above about 27%;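 note: cells stimulated with NPY near EC25 plus isoproterenol at EC100; 0% = vehicle plus submaximal agonist and 100% = vehicle plus saturating agonist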
NPY1 antag ctr = counter-screen for NPY-Y2 antagonists: human NPY-Y1 antagonism. shares compounds with NPY-Y2 antag. cell-based NPY-Y1 antagonism counterscreen. inhibition, % at 3.6 µM. 710 tested, 19% active; in the data active = inhibition above about 20%;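 note: cells challenged with NPY then isoproterenol with cAMP sensed through a CNG channel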
NPY-Y2 ant conf = human NPY-Y2 antagonism, confirmation; shares compounds with NPY-Y2 antag; HEK293 NPY-Y2 CNG channel, membrane potential fluorescence; AID 1257; inhibition, % at 2.8 µM; 710 tested, 32% active;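 active = mean inhibition of triplicate wells above the hit cutoff set in the primary screen, cut at about 17% in these data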;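 note: 0% = DMSO with NPY challenge and 100% = BIIE0246 high control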
An asterisk follows results filed as active; nt = no result shown. Sampled rows, rich in hits. Any-hit rate of the full collection: about 1.8%.

SMILES | NPY1 pot ag | NPY Y1 blocker | NPY-Y2 antag | NPY2 pot ag | NPY1 antag ctr | NPY-Y2 ant conf
CN(/N=C/c1ccncc1)C1=NS(=O)(=O)c2ccccc21 | 25 | 4 | 21* | 4 | 2 | 1
COc1ccc(-c2cc(C(=O)Nc3nc4ccccc4s3)c3ccccc3n2)cc1OC | -160 | 29* | 27* | -141 | nt | nt
CC(C)c1ccccc1NC(=O)COC(=O)c1c2c(nc3ccccc13)CCN(Cc1ccccc1)C2 | -18 | 18 | 19* | -6 | 17 | 9
CC1(C)CC[C@]2(C(=O)O)CC[C@]3(C)C(=CCC4[C@@]5(C)CC[C@H](O)C(C)(C)C5CC[C@]43C)C2C1 (stereo partly specified) | -8 | -2 | 1 | 4 | nt | nt
Cc1cc(NC2CCCCC2)nc(NCc2ccccc2)n1 | -34 | 23* | 24* | -16 | nt | nt
O=C(CSc1nnc2ccccn12)Nc1ccc(S(=O)(=O)N2CCOCC2)cc1 | 0 | 1 | nt | -7 | nt | nt
S=C1NC[C@H](CC2CCCCC2)N1CC1CCCCC1 | 2 | 0 | nt | 19 | nt | nt
O=C(Nc1ccc(OC(F)(F)F)cc1)Nc1cccc([N+](=O)[O-])c1 | 4 | -9 | 0 | 12 | nt | nt
COC(=O)c1cc(Cl)c(NC(=O)c2ccc(C(C)(C)C)cc2)cc1OC | -70 | 10 | 18* | -46 | 16 | 31*
CCN(CC)S(=O)(=O)c1ccc2[nH]cc(C(=O)NCCN3CCCCC3C)c(=O)c2c1 (stereo unspecified) | -1 | 6 | -3 | -2 | nt | nt
COc1cc2c(cc1NC(=O)C(c1ccccc1)c1ccccc1)CCCC2 | 12 | 10 | 20* | -12 | 18 | 14
C=C(C)CSc1[nH]c(=O)cc(C)c1C#N | -11 | 10 | nt | 0 | nt | nt
CCCc1nc(SCc2ccc(Cl)cc2Cl)n[nH]1 | -32 | 2 | 18* | -4 | 3 | 7
O=C(NC1CCCCCC1)c1c2c(nc3ccccc13)CCN(Cc1ccccc1)C2 | 6 | 10 | 56* | -6 | 81* | 67*
CCCN(CC(=O)Nc1c(C)cccc1CC)C(=O)SCC | -27 | 19 | 18* | -3 | nt | nt
CC(C)Nc1nnc(Sc2ccc(Cl)cc2[N+](=O)[O-])s1 | -10 | 8 | 21* | -3 | 0 | 10
CNCc1ccccc1Sc1ccc(OC)cc1 | -34 | 5 | 20* | -17 | 2 | 6
O=C(Cc1ccc(Br)cc1)OCC(=O)N1CCc2ccccc2C1 | -16 | 8 | 18* | -11 | 7 | 8
O=C(NCc1ccccn1)c1cc(-c2ccc(Cl)cc2)nc2ccccc12 | -30 | 12 | 27* | 8 | 4 | 4
Cc1ccc(S(=O)(=O)N(C)C)cc1NC(=O)Cn1c(CN2CCOCC2)nc2ccccc2c1=O | -6 | 1 | nt | 6 | nt | nt
Cc1cccc(NC(=O)c2sc(Cl)nc2C)c1C | 2 | -3 | 18* | 1 | -1 | 2
Cc1cccc(-c2nnc(SCc3ccc(C#N)cc3)n2Cc2ccco2)c1 | -3 | 14 | 20* | -5 | 9 | 5
CCC(c1nnnn1CCc1ccccc1)N(Cc1ccco1)Cc1cc2cc(C)cc(C)c2[nH]c1=O (stereo unspecified) | -21 | 20 | 17* | -20 | 8 | 10
O=C(CNc1ccc2c(c1)OCO2)N/N=C\c1ccccc1Cl | -42 | 10 | 40* | -9 | 4 | 9
CCOC(=O)C(C)Sc1ncc(OC)c(Sc2ccc(Cl)cc2)n1 (stereo unspecified) | -11 | 8 | 17 | -22 | nt | nt
SMILES | NPY1 pot ag | NPY Y1 blocker | NPY-Y2 antag | NPY2 pot ag | NPY1 antag ctr | NPY-Y2 ant conf
Cc1cc(Oc2ccc(-c3ccccc3)cc2)n2ncnc2n1 | -1 | 4 | 20* | -5 | 0 | 3
CCOC(=O)c1sc(NC(=O)CCCn2nc([N+](=O)[O-])c(Cl)c2C)c(C(=O)OCC)c1C | -9 | -1 | 1 | -3 | nt | nt
COC(=O)c1ccc(N2Cc3ccccc3/C2=N\C(=O)Nc2ccccc2)cc1 | -13 | -1 | 17 | 7 | nt | nt
CN1N=C(C(=O)Nc2ccc3c(c2)CCC3)CCC1=O | -19 | 5 | nt | -12 | nt | nt
O=C(NCCN1CCOCC1)c1ccccc1-c1ccccc1 | 12 | 0 | 6 | 1 | nt | nt
O=C(NCc1ccccn1)C1CCN(S(=O)(=O)c2cc(Cl)ccc2Cl)CC1 | 5 | -1 | nt | 14 | nt | nt
O=C1CCCN1CCCNS(=O)(=O)c1ccc(F)cc1F | 0 | nt | nt | 19 | nt | nt
Cn1c(-c2ccc3c(c2)OCO3)cnc1NCc1ccccc1Cl | -7 | 12 | nt | -2 | nt | nt
